According to ChEMBL document CHEMBL5584325, “Discovery of novel coumarin triazolyl and phenoxyphenyl triazolyl derivatives targeting amyloid beta aggregation-mediated oxidative stress and neuroinflammation for enhanced neuroprotection” (RSC Med Chem, 2024):
Active and inactive are the calls of the source. The rule behind the calls is not given here.

Key:
SH-SY5Y = experiment: Neuroprotective activity against human SH-SY5Y cells co-cultured with 10 uM compound pretreated BV-2 cells exposed to amyloid beta (1 to 42) assessed as cell viability measured after 24 hrs by MTT assay (reference value: 80.62 +/- 0.86%); format: functional; conditions: read-out: Activity
BV-2 [1] = experiment: Neuroprotective activity in amyloid beta (1 to 42)-induced cytotoxicity in mouse BV-2 cells assessed as cell viability at 10 uM measured after 24 hrs by MTT assay (reference value: 54.96 +/- 1.12%); format: functional; conditions: read-out: Activity
BV-2 [2] = experiment: Neuroprotective activity in amyloid beta (1 to 42)-induced oxidative stress in mouse BV-2 cells assessed as intracellular ROS level at 10 uM measured after 24 hrs by DCFH-DA staining based fluorescence assay (reference value: 150.91 +/- 0.49%); format: functional
[3] = target: T1, Amyloid-beta precursor protein (Homo sapiens, UniProt P05067); experiment: Inhibition of amyloid beta (1 to 42) aggregation in mouse BV-2 cells exposed to amyloid-beta (1 to 42) (unknown origin) at 10 uM measured after 24 to 48 hrs by thioflavin T staining based fluorescence assay; format: cell-based; conditions: time 24-48 hrs
BV-2 [4] = experiment: Neuroprotective activity in amyloid beta (1 to 42)-induced inflammation in mouse BV-2 cells assessed as TNFalpha mRNA expression at 10 uM measured after 24 hrs by SYBR green staining based qRT-PCR analysis (reference value: 1.73 +/- 0.22%); format: functional
BV-2 [5] = experiment: Neuroprotective activity in amyloid beta (1 to 42)-induced inflammation in mouse BV-2 cells assessed as IL-1beta mRNA expression at 10 uM measured after 24 hrs by SYBR green staining based qRT-PCR analysis (reference value: 1.53 +/- 0.13%); format: functional
[6] = target: T1, Amyloid-beta precursor protein; experiment: Inhibition of amyloid beta (1 to 42) (unknown origin) aggregation at 100 uM incubated for 48 hrs by ThioflavinT staining based fluorescence assay relative to control
Summary of the method: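 Compound in DMSO (1 μl of a 1 mM solution) mixed with 9 μl of 25 μM Aβ1–42 in Tris pH 7.4. Incubated 48 h at 37 °C without agitation, then 200 μl of 5 μM ThT added. Fluorescence read at ex 446/em 500 nm; % inhibition vs DMSO control, solvent blank subtracted.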

BV-2 [7] = experiment: Cytotoxicity against mouse BV-2 cells assessed as reduction in cell viability at 10 uM measured after 24 hrs by MTT assay; format: toxicity, cell-based; conditions: bv-2, 24 h
Summary of the method: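 BV-2 microglia grown in DMEM with 10% FBS, HEPES and Glutamax at 37 °C, 5% CO2, seeded overnight at 1 × 10^4 cells/well. Compound alone at 0–200 μM (range extended lower where needed) for 24 h. MTT 2 h at 37 °C, formazan dissolved in DMSO, A570 read. Used to pick non-toxic concentrations.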

[8] = Octanol/water partition coefficient, log P of the compound incubated for 2 hrs under shaking condition by HPLC analysis; format: physicochemical
Summary of the method: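 Shake-flask log P: 10 mM stock (DMSO, or octanol for highly lipophilic compounds) partitioned between mutually saturated octanol and water at three phase ratios. Shaken 2 h at 25 ± 1 °C, phases separated, each phase quantified by C18 HPLC-UV. Mobile phase 0.1% formic acid:methanol 40:60; log P averaged over the three ratios.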

[9] = target: T1, Amyloid-beta precursor protein; experiment: Inhibition of amyloid beta (1 to 42) (unknown origin) aggregation incubated for 48 hrs by ThioflavinT staining based fluorescence assay
[10] = Induction of ROS generation in mouse BV-2 cells at 10 uM measured after 24 hrs by DCFH-DA staining based fluorescence assay; format: toxicity, cell-based; conditions: bv-2, 24 h
Summary of the method: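 BV-2 cells seeded overnight at 1 × 10^4/well, compound alone (no Aβ). Cells loaded with 20 μM (final) DCFH-DA for 30 min at 37 °C, washed, then given conditioned medium for 24 h. Fluorescence read at ex […] nm. Expressed as % of control; n = 3 in triplicate, one-way ANOVA with LSD.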

BV-2 [11] = experiment: Neuroprotective activity in amyloid beta (1 to 42)-induced inflammation in mouse BV-2 cells assessed as change in IL-6 mRNA expression at 10 uM measured after 24 hrs by SYBR green staining based qRT-PCR analysis; format: functional, cell-based

T1 sequence (P05067 whole entry): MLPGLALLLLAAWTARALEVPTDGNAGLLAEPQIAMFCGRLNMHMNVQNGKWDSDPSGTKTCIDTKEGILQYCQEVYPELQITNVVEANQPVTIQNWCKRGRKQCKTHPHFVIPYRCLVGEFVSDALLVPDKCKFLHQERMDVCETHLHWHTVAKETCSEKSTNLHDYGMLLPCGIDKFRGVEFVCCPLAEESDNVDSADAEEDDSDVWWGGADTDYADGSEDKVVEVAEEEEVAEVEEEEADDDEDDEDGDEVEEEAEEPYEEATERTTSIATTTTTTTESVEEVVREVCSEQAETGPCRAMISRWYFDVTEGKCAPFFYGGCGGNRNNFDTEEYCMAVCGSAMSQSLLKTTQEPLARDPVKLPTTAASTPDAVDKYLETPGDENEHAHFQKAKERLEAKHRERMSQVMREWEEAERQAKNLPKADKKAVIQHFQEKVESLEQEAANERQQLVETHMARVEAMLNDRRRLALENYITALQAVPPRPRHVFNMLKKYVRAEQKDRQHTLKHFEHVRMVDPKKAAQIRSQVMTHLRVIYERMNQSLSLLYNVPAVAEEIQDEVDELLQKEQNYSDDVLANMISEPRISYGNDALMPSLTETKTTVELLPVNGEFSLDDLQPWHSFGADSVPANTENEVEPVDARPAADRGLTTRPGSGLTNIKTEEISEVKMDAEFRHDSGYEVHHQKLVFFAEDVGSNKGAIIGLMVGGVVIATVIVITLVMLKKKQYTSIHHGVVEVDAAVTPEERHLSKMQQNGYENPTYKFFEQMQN

COc1cc(/C=C/C(=O)OCc2cn(-c3ccc(Oc4ccccc4)cc3)nn2)ccc1O
viability at 10 µM (SH-SY5Y): 87.2% | viability at 10 µM (BV-2 [1]): 62.9% | Activity (BV-2 [2]): 105.68% | inhibition [3]: Active | Activity (BV-2 [4]): 1.19% | Activity (BV-2 [5]): 8.29% | inhibition [6]: > 50% | Activity (BV-2 [7]): Non-Toxic | logP at 2 h [8]: 4.92 | IC50 [9]: 14.1 µM | Activity [10]: Non-Toxic | Activity (BV-2 [11]): inactive
